Screening data deposited in PubChem by several laboratories.
This is a sample that favours compounds with a hit; in the whole collection about 3% have one here.
hiPSC survival = increases survival of single human iPS cells; hiPSC single-cell survival, ATPlite luminescence; 100% = ROCK inhibitor wells, 0% = DMSO; survival enhancement, % at 20 µM; 0.044% of 360,000 active; AID 602274; in the data active = survival enhancement above about 18%;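 note: cells exposed to compounds for 16 hours before the ATP read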
Exocytosis inh = lytic granule exocytosis inhibition. TALL-104 LAMP-1 surface exposure, flow cytometry; cells stimulated with thapsigargin and PMA. inhibition, % at 10 µM. 0.66% of 360,000 active. AID 651702;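 active = inhibition above about 55%, limit read from the data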
Apaf-1 inh = inhibitors of human Apaf-1 apoptosome; O14727; reconstituted apoptosome caspase-3 activity, DEVD-Rh110 fluorescence; inhibition, % at 20 µM; 0.71% of 330,000 active; AID 489030; active = inhibition of at least 40% at 20 µM
Target sequence (O14727 whole entry, looked up): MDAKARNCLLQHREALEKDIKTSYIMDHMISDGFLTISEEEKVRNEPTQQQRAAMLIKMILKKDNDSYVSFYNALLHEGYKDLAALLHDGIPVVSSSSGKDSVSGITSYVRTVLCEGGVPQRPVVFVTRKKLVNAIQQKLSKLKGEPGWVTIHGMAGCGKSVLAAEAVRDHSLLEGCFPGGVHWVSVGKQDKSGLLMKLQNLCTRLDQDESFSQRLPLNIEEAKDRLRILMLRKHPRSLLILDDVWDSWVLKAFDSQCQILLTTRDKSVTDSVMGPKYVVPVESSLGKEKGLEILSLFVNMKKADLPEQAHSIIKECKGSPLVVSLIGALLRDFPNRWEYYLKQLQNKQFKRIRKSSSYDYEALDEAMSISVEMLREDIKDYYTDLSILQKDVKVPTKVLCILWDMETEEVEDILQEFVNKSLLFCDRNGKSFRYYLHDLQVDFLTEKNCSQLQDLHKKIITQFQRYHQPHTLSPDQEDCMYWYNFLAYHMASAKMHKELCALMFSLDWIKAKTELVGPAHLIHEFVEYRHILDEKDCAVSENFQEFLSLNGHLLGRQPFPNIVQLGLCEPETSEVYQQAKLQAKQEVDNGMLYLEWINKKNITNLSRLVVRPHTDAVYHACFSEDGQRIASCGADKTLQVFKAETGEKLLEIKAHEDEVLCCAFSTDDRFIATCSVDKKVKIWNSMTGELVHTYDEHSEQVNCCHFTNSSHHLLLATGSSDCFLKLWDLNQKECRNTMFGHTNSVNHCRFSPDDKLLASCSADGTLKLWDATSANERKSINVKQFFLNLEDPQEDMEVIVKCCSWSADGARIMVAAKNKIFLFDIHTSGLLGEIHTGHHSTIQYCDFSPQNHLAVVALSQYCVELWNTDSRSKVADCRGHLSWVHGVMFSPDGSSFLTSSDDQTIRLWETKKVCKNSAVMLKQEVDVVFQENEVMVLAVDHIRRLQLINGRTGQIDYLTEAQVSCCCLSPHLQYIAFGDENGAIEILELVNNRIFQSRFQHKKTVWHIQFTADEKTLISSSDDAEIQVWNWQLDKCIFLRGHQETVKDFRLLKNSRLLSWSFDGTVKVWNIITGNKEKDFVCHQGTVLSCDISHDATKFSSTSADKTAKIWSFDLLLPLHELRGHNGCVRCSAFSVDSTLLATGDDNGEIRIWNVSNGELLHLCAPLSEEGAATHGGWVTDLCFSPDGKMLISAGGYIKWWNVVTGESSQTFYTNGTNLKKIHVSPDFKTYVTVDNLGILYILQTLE
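Material: reconstituted apoptosome with Apaf-1, cytochrome c, caspase-9, procaspase-3, dATP; medium: pH 7.5 Hepes buffer with CHAPS, BSA, DTT; also added: cytochrome c and DEVD-Rh110 substrate; timing: 30 min plus 50 min, RT; signal: Rh110 fluorescence intensity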
MPTP block = inhibitors of mitochondrial permeability transition pore; isolated mouse mitochondria, Ca2+ swelling absorbance, 30 min; inhibition, % at 10 µM; 1.4% of 360,000 active;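 active = inhibition of 50% or more, scaled per plate between neutral and stimulator controls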
UBC13 polyUb = human UBC13 polyubiquitination inhibition; AID 485273; 0.47% of 330,000 active; inhibition, % at 20 µM; UBC13 polyubiquitin chain formation, TR-FRET; in the data active = inhibition above about 45%, passing the limit was not always enough
MIN6 prolif = induces beta-cell replication in MIN6 cells | 0.29% of 330,000 active | proliferation, % at 10 µM | MIN6 cells proliferation, ATPlite luminescence, 48 h; cells starved in 0.2% serum; 100% = growth in 10% serum;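 active = compounds whose signal lies at least 3.5 SD above the mean of all wells on their plate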
Apaf-1 inh conf = confirmation of Apaf-1 inhibitors. shares compounds with Apaf-1 inh. reconstituted apoptosome, caspase-3 DEVD-Rh110 fluorescence. inhibition, % at 20 µM. 25% of 1,800 active. AID 504614;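 active = mean inhibition of at least 40% at 20 µM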
Rh110 interf inh = Rh110 signal interference in Apaf-1 inhibitor counter-screen; shares compounds with Apaf-1 inh; Rh110 fluorescence interference, quenched caspase reaction; activation (fluorescence interference), % at 20 µM; 1,800 tested, under 10 active; AID 504615;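 active = signal rise of 40% or more at 20 µM, treated as a fluorescence artifact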
Fluor interf inh = shows fluorescence interference in the Apaf-1 inhibitor assay format; fluorescence interference counterscreen, Apaf-1 assay format; shares compounds with Apaf-1 inh; 460 tested, under 10 active; IC50, µM; call rule not given here
Each line names hits and unclear results; the compound was inactive in the other large screens (follow-up assays come after a bar, where shown).

COC(=O)[C@@]1(Cc2ccc(F)cc2)[C@H]2c3cc(C(=O)N4CCCC4)n(C)c3C[C@H]2CN1C(=O)c1ccccc1	none (no result: Apaf-1 inh, UBC13 polyUb, MIN6 prolif)
O=C(c1cc([N+](=O)[O-])ccc1N1CCOCC1)N1CCN(c2ccccc2)CC1	none
Cn1c(C(=O)NCCCN2CCCCCC2)cc2c(=O)n(C)c3ccccc3c21	none
COc1ccc2[nH]c(=O)c(CNc3ccccc3OC)cc2c1	Apaf-1 inh 51 | Apaf-1 inh conf 43 | Rh110 interf inh inactive | Fluor interf inh inactive
O=C(COC(=O)c1ccc([N+](=O)[O-])s1)NNC(=O)c1ccccc1	Apaf-1 inh 41 | Apaf-1 inh conf inactive | Rh110 interf inh inactive
Fc1ccc(NC(=S)Nc2cccc3cnccc23)cc1	Apaf-1 inh 95 | Apaf-1 inh conf inactive | Rh110 interf inh inactive
COc1ccccc1/C=N/Nc1cc(C)nc2ccc(C)cc12	none
O=C(CNC1CCCCC1)Nc1cccc([N+](=O)[O-])c1	none
O=C(CSCc1ccc(Cl)cc1)NCCSCc1ccco1	none
COc1ccc(NC(=S)Nc2cccc3cnccc23)cc1	Apaf-1 inh 95 | Apaf-1 inh conf inactive | Rh110 interf inh inactive
CCCC(=O)NC(c1ccc(OC)cc1)c1c(O)ccc2ccccc12 (configuration not stated)	none
Cc1noc(C)c1COc1ccccc1C(=O)N1CCN(c2cccc(Cl)c2)CC1	Apaf-1 inh 52 | Apaf-1 inh conf inactive | Rh110 interf inh inactive
Cc1cc(O)c(C(C)C)cc1N=Cc1cc([N+](=O)[O-])ccc1O	Apaf-1 inh 44 | Apaf-1 inh conf inactive | Rh110 interf inh inactive
COc1ccc(Br)cc1CNc1ccc2[nH]c(=O)[nH]c2c1	none
Cc1nc(SCc2nc3ccc(Cl)cc3[nH]2)c2oc3ccccc3c2n1	none
Cc1ccnc(NC(=O)C(C)N2C(=O)c3ccccc3S2(=O)=O)c1 (configuration not stated)	none
COC(=O)C1=C(C)N(Cc2ccccc2)C(=NCCc2c[nH]c3ccccc23)N[C@H]1c1ccccc1	Apaf-1 inh 69 | Apaf-1 inh conf inactive | Rh110 interf inh inactive
Nc1cc2cccnc2cc1Cl	none (no result: Apaf-1 inh, UBC13 polyUb, MIN6 prolif)
COc1ccc(CNC(=O)CCn2nc(C)c3c(C)n(-c4ccccc4)nc3c2=O)c(OC)c1	none
CCN1CCN(Cc2ccc(NC(=O)c3cc(NC(=O)c4nccnc4N)cc(OC)c3)cc2C(F)(F)F)CC1	none
S=C(Nc1cccnc1)Nc1cccc2cnccc12	Apaf-1 inh 86 | Apaf-1 inh conf inactive | Rh110 interf inh inactive
Cn1c(=O)c2c(nc(CN3CCc4ccccc4C3)n2Cc2cccc(Cl)c2)n(C)c1=O	Apaf-1 inh 51 | Apaf-1 inh conf inactive | Rh110 interf inh inactive
CC1(C(=O)Nc2cccc3ccccc23)CC1(Br)Br (configuration not stated)	Apaf-1 inh 56 | Apaf-1 inh conf inactive | Rh110 interf inh inactive
CCCCCCSc1cc(-c2nc3cnccn3c2NCCCC)ccc1OC	Apaf-1 inh 46 | Apaf-1 inh conf inactive | Rh110 interf inh inactive
CCN(CC)C(=O)[C@H]1CC(CC(=O)NC/C=C(\C)CCC=C(C)C)C(=O)N2CCc3c([nH]c4ccc(OC)cc34)[C@]12C (some centres not stated)	Apaf-1 inh 42 (no result: UBC13 polyUb, MIN6 prolif) | Apaf-1 inh conf inactive | Rh110 interf inh inactive
O=C(NCc1cccs1)c1cccc(S(=O)(=O)N2CCCCC2)c1	Apaf-1 inh 55 | Apaf-1 inh conf inactive | Rh110 interf inh inactive
Cc1ccc(-n2ccc(=O)c(C(=O)Nc3ccc(S(=O)(=O)Nc4nccs4)cc3)n2)cc1	none
O=C(NCc1ccco1)Nc1ccc2nsnc2c1	Apaf-1 inh 59 | Apaf-1 inh conf inactive | Rh110 interf inh inactive
CCOc1ccc2noc3c2c1C(=O)c1ccccc1-3	Apaf-1 inh 76 | Apaf-1 inh conf 56 | Rh110 interf inh inactive
O=C(C1=C(c2ccccc2)C(=O)c2ccccc2C1=O)c1ccccc1	none (no result: Apaf-1 inh, UBC13 polyUb, MIN6 prolif)
COc1ccc(CNC(=S)Nc2ccc(-c3ccccc3)cc2)cc1	none
Cc1cc(O)c(C(C)C)cc1N=Cc1ccccc1O	none
CN(c1ccccc1)S(=O)(=O)c1cccc(C(=O)NCC(=O)Nc2ccc(F)c(F)c2F)c1	none
CCOc1ccccc1NC(=O)CN1C(=O)COc2ccc(C)cc21	none
C=CCOc1ccc(C(=O)n2cc(C(=O)OC)c3ccccc32)cc1	none
CC(=O)N/C(=N/c1nc(C)cc(C)n1)Nc1cccc(C)c1	none
CN(CC(=O)Nc1ccccc1C(F)(F)F)CC(=O)N1CCCCCC1	none
FC(F)(F)c1ccc(CN2C[C@@H]3C(c4ccc(Cl)nc4)C4(c5cccnc5)CC3(C4)[C@H]2c2ccccc2)cc1 (some centres not stated)	Apaf-1 inh 42 (no result: hiPSC survival, Exocytosis inh, MPTP block) | Apaf-1 inh conf inactive | Rh110 interf inh inactive
Cc1ccc(S(=O)(=O)N(C)C)cc1NC(=O)c1ccccc1SCC(=O)N1CCCC1	Apaf-1 inh 41 | Apaf-1 inh conf inactive | Rh110 interf inh inactive
COc1ccc2c(c1)Cc1sc(NC(=O)c3ccccc3)nc1-2	Apaf-1 inh 83 | Apaf-1 inh conf 60 | Rh110 interf inh inactive | Fluor interf inh inactive
Cn1nccc1C(=O)NC(=S)Nc1sc2c(c1C#N)CCCCC2	none
CCOc1ccc(NC(=S)Nc2cccc3ccccc23)cc1	Apaf-1 inh 66 | Apaf-1 inh conf inactive | Rh110 interf inh inactive
Cc1ccc(S(=O)(=O)N(C)C)cc1NC(=S)Nc1cccc2ccccc12	Apaf-1 inh 93 | Apaf-1 inh conf inactive | Rh110 interf inh inactive
O=C(C[n+]1cccc(C(=O)N/N=C/c2ccc(Br)cc2)c1)c1ccccc1	Apaf-1 inh 50 | Apaf-1 inh conf inactive | Rh110 interf inh inactive
Clc1ccc(C2[C@H]3CN(Cc4ccc(-c5ccccc5)cc4)[C@H](c4ccccc4)C34CC2(c2cccnc2)C4)cn1 (some centres not stated)	none (no result: hiPSC survival, Exocytosis inh, MPTP block)
COc1ccc(C(CNC(=O)c2cccc(NC(=O)c3cccs3)c2)N2CCCC2)cc1 (configuration not stated)	none
COc1ccc(Cn2nc(-c3ccccc3)c(N3CCCCC3)cc2=O)cc1	Apaf-1 inh 46 | Apaf-1 inh conf inactive | Rh110 interf inh inactive
